This is an account of results in publication PMC10734015 (ACS Omega, 2023).

In brackets after ≈: the same amount, converted by molar mass. Read-outs that look alike come from different tables or passages of the source.

The subject of assay [1] is anti-mitragynine antibody. Nature of the assay: Cross-reactivity study by CI-ELISA. The class given is binding, rabbit. Particulars: for IC50 values: CI-ELISA, compounds at 0.001–50.0 μg/mL, 4PL fit; for cross-reactivity (%): calculated from IC50 values relative to mitragynine (eq 3). The gist of the method:
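Plates coated overnight (16 h) at 4 °C with mitragynine-OVA at 0.25 μg/mL in PBS pH 7.4, washed three times in PBS, then blocked with 5% (w/v) skimmed blocker. Rabbit polyclonal IgG raised against C22-MG-cBSA was used at 1/1000 v/v in 0.05% Tween 20 and pre-incubated with test compound before transfer to wells. Detection used goat anti-rabbit-HRP at 1/2500 v/v.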

For assay [2] the following is noted: ELISA with pre-incubation (inhibition method); cited from earlier work.
The conditions of assay [3]: ELISA with pre-incubation (inhibition method); cited from earlier work. This is another data set of the same source.

For the molecule `COC(=O)C1=CO[C@@H](C)[C@@H]2CN3CCc4c([nH]c5ccc(OC)cc45)[C@@H]3C[C@H]12` [aricine], in assay [1], the IC50 values is 9.819 and the “cross-reactivity (%)” value was 1.90%.

On to `CN(C)CCCN1c2ccccc2Sc2ccc(Cl)cc21` [chlorpromazine], for which the 50% inhibitory concentration (IC50) in assay [2] is 0.00058 mg/L (≈ 0.00182 µM).

For the molecule `CC1(C)C(C(=O)OC(C#N)c2cccc(Oc3ccccc3)c2)C1(C)C` (centres unmarked) [fenpropathrin], the IC50 in assay [3] is 0.34 mg/L (≈ 0.973 µM).

Take corynantheidine: in assay [1], the IC50 values came out at 1.854 and the “cross-reactivity (%)” value was 10.08%.

Turning to `COC(=O)[C@H]1[C@H]2C[C@@H]3c4[nH]c5cc(OC)ccc5c4CCN3C[C@H]2C[C@@H](OC(=O)c2cc(OC)c(OC)c(OC)c2)[C@@H]1OC` [reserpine], in assay [1], the IC50 values turned out to be 9.889 and the “cross-reactivity (%)” value was 1.89%.
